Compounds with a hit are over-represented: about 4% of the library has one in this group of screens.
OX1R antag-1 – blocks the human orexin 1 receptor; OX1R-expressing cells, FRET antagonist read-out; inhibition, % at 6.6 µM; actives 1.8% (n = 330,000); in the data active = inhibition mostly above about 38%, no sharp cut-off; inactive = mostly below about 40%;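 note: 0% = agonist challenge alone and 100% = reference antagonist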
Target sequence (O43613 whole entry, looked up): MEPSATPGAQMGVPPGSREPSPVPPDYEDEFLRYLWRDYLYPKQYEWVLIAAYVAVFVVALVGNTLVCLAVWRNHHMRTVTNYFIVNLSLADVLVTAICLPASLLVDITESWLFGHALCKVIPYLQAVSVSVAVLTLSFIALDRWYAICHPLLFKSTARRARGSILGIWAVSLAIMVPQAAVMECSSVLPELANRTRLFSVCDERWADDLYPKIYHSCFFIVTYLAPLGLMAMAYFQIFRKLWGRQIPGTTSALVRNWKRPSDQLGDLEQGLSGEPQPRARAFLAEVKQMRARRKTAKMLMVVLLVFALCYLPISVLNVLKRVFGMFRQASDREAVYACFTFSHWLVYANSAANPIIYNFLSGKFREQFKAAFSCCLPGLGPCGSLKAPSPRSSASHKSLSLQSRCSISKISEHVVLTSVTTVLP
OX1R antag-2 – blocks the human orexin 1 receptor. O43613. CHO/OX1R cells, Fluo-8 calcium fluorescence, orexin A. inhibition, % at 5 µM. actives 0.43% (n = 330,000);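 active = inhibition above its plate's threshold, mean inhibition of all tested compounds on the plate plus 3 SD, cut at about 37% in these data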;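 note: 0% = orexin A challenge wells and 100% = SB-334867-A antagonist wells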
TAAR1 antagonist – antagonists of human TAAR1 | inhibition, % at 3 µM | actives 1.5% (n = 360,000) | Q96RJ0 | AID 624466 | CHO RD-HGA16 TAAR1, Fluo-8 calcium fluorescence, antagonist;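 active = inhibition above a per-plate cutoff, the mean inhibition of test compounds on that plate plus 3 SD, cut at about 49% in these data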;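 note: 0% = DMSO plus EC80 beta-PEA response and 100% = DMSO alone without agonist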
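test system = CHO RD-HGA16 cells bearing hTAAR1 | replication = singlicate | controls = DMSO-only wells and EC80 β-PEA-stimulated wells | reagent = EC80 β-phenethylamine stimulus | read-out basis = percent inhibition of PEA-evoked calcium signal, max/basal emission ratio | schedule = seeding 17-24 h prior, 75-min 37 °C, 30-min RT dye loading | signal = kinetic Fluo-8 calcium fluorescence measurement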
NTR1 agonist – agonists of human neurotensin receptor NTR1; P30989; NTR1-U2OS beta-arrestin-GFP spot imaging, agonist mode; activation, % at 20 µM; actives 0.17% (n = 330,000);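 active = activation at or above 40% of the spot to cytoplasm intensity ratio, with at least 20 cells analyzed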;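 note: 0% = DMSO without peptide and 100% = 100 nM NTR1 peptide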
CHO parental Ca – signal in parental CHO cells, OX1R antagonist counter-screen | AID 463079 | actives 0.63% (n = 330,000) | parental CHO-K1, ATP-induced calcium, Fluo-8 fluorescence | inhibition, % at 5.6 µM;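 active = inhibition above that plate's mean sample inhibition plus 3 SD, cut at about 26% in these data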;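 note: 0% = ATP-challenged DMSO wells and 100% = DMSO wells without ATP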
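test system = CHO parental line | reagent = ATP stimulus | measured by = intracellular calcium via Fluo-8 no-wash fluorescent dye | control set = ATP and no-ATP DMSO wells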
TAAR1 ag – agonists of human TAAR1 | CHO RD-HGA16 TAAR1, Fluo-8 calcium fluorescence; vehicle wells 0%, saturating PEA agonist 100% | activation, % at 3 µM | actives 0.99% (n = 360,000);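 active = activation above the mean activation of all test compounds in the run plus 3 SD, cut at about 38% in these data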
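Benchmarks: low control DMSO, high control PEA (EC100); System: CHO RD-HGA16 cells carrying human TAAR1 plus Gα16; Detection: Fluo-8 fluorescence, 5 s baseline then 140 s kinetic read; Schedule: 17-24 h plating, Fluo-8 75 min 37 °C, 30 min RT; Read-out basis: % activation from peak over basal fluorescence ratio, DMSO-to-PEA scaled.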
nonsel antag count – nonselective antagonist in TAAR1 antagonist counter-screen; shares compounds with TAAR1 antagonist; counterscreen cell line, calcium fluorescence, antagonist mode; inhibition, % at 3 µM; actives 77% (n = 2,400); AID 651780; in the data active = inhibition above about 22%;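 note: CHO-Ga16 host cells stimulated with ATP at an EC80 level; 0% = agonist EC80 plus vehicle and 100% = vehicle without agonist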
TAAR1 ant conf – confirmation of human TAAR1 antagonists | shares compounds with TAAR1 antagonist | TAAR1-expressing cells, fluorescence antagonist read-out | inhibition, % at 3 µM | actives 40% (n = 2,400) | AID 651785; in the data active = inhibition above about 49%;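 note: CHO-Ga16 host cells challenged with agonist PEA near its EC80; 0% = agonist at EC80 plus vehicle and 100% = vehicle with no agonist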
Ga16 nonsel ag – nonselective Ga16 agonist in TAAR1 antagonist counter-screen | shares compounds with TAAR1 antagonist | Ga16-expressing cells, calcium fluorescence, agonist counterscreen | activation, % at 3 µM | actives 18% (n = 2,400) | AID 651953; in the data active = activation above about 12%;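 note: 0% = vehicle wells and 100% = saturating stimulus response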
TAAR1 ag counter – activates human TAAR1 in antagonist counter-screen | shares compounds with TAAR1 antagonist | hTAAR1 cell line, fluorescence activation, agonist mode | activation, % at 3 µM | actives 2% (n = 2,400) | AID 651955; in the data active = activation above about 37%;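 note: CHO cells stably expressing TAAR1 with calcium dye readout; 0% = DMSO vehicle and 100% = full agonist response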
* = called active by the depositor; nt = not tested or not shown.

SMILES	OX1R antag-1	OX1R antag-2	TAAR1 antagonist	NTR1 agonist	CHO parental Ca	TAAR1 ag	nonsel antag count	TAAR1 ant conf	Ga16 nonsel ag	TAAR1 ag counter
O=C(NC(=S)Nc1ccccc1N1CCCC1)c1ccco1	16.2	-55.6	-9.0	-0.7	-16.7	6.2	nt	nt	nt	nt
COCCNC(=O)C1(C)CCCN(C(=O)c2ccccc2OC)C1 (stereo unspecified)	nt	nt	-8.9	nt	nt	-0.1	nt	nt	nt	nt
C=CC[C@@H](CC(=O)N[C@@H](CO)Cc1ccccc1)C(=O)NC[C@H](OC(=O)[C@@H](CC=C)Cc1ccc(F)cc1)c1ccccc1	12.0	7.3	63.5*	1.0	-17.7	19.8	32.3*	53.9*	9.8	11.0
Oc1ccc(-c2csc(NCc3ccco3)n2)cc1	20.7	-18.6	104.0*	-1.8	-13.3	-1.9	-2.6	-2.1	0.3	-3.6
CC(=O)c1cccc(NC(=O)c2cccc3c(-c4cccnc4)coc23)c1	nt	nt	75.2*	nt	nt	17.0	30.6*	52.0*	11.2	10.2
Cc1ccccc1-c1cccc([C@@H]2C[C@H]3CN(Cc4cccnc4)C(=O)[C@]34CCCN24)c1	0.1	-38.5	13.8	-0.9	-20.5	15.8	nt	nt	nt	nt
COc1ccc(-c2cc(-c3ccc(O)cc3)nc(N)c2C#N)cc1OC	6.4	-14.3	50.4*	4.9	-18.0	13.4	26.2*	46.2	7.7	14.6
Cc1cccc(-c2nc3ccccc3c(=O)n2NC(=S)N(C)C)c1	6.1	-14.1	-2.4	5.4	-0.7	0.8	nt	nt	nt	nt
O=C(COc1ccc(Cl)cc1)Nc1nc(-c2cccs2)cs1	42.4	-5.5	68.5*	18.7	-7.8	19.1	22.6*	32.4	3.0	0.9
COc1ccc(Cc2nnc(NC(=O)Cc3cccs3)s2)cc1OC	21.6	-20.4	57.4*	-1.3	-17.8	-0.6	6.5	2.3	0.3	8.4
COc1cc(-c2nc3ccc(C)cn3c2NCc2ccccc2)ccc1SC1CCCCC1	37.9	-31.2	53.8*	7.1	-22.0	5.6	24.6*	30.5	1.7	-0.3
O=C(NCc1cccs1)c1cc(-c2ccccc2)nc2ccccc12	10.3	-30.8	57.6*	0.1	-18.4	7.1	22.9*	40.2	6.8	6.4
CC(=O)OCC(COC(C)=O)(CN1C(=O)c2ccccc2C1=O)CN1C(=O)c2ccccc2C1=O	nt	nt	-10.1	nt	nt	1.2	nt	nt	nt	nt
Cc1ccc(C)c(N(CC(=O)NC2CCCC2)C(=O)CCC(=O)Nc2cc(C)on2)c1	16.4	-23.5	-11.1	-1.2	-14.9	8.4	nt	nt	nt	nt
Cn1c(NCc2cccnc2)nc2cc(-c3ccc(C(=O)N4CCOCC4)cc3)sc2c1=O	nt	nt	-20.0	nt	nt	8.5	nt	nt	nt	nt
Nc1nc2c(s1)COc1ccccc1-2	19.3	-10.9	-9.9	2.3	-12.1	-1.1	nt	nt	nt	nt
Cc1nc2ccc(NC(=O)c3ccc(S(=O)(=O)N(C)c4ccccc4)cc3)cc2s1	4.0	-13.1	58.9*	18.9	-9.0	20.9	32.6*	53.3*	10.7	6.3
COc1ccc(CNn2c(-c3cccc(C)c3)nc3ccccc3c2=O)cc1OC	20.9	-28.4	58.7*	2.9	-9.2	17.2	24.3*	46.6	5.6	3.5
COC(=O)CCCC[C@@H]1O[C@H](CCc2ccccc2)CC2=C1C(=O)OC(C)(C)O2	nt	nt	60.8*	nt	nt	5.8	26.5*	49.6*	3.8	4.8
Cn1c(=O)c2ccccc2n(C)c1=O	nt	nt	-13.2	nt	nt	0.8	nt	nt	nt	nt

Screens deposited in PubChem by several laboratories.
